Data taken from the M2OR odorant receptor database.

Experiments:
Settings in all cases: stereoisomer not certain
[1] = biological target: T1, OR5AC2 (Homo sapiens) (UniProt Q9NZP5)
T1 sequence (whole entry): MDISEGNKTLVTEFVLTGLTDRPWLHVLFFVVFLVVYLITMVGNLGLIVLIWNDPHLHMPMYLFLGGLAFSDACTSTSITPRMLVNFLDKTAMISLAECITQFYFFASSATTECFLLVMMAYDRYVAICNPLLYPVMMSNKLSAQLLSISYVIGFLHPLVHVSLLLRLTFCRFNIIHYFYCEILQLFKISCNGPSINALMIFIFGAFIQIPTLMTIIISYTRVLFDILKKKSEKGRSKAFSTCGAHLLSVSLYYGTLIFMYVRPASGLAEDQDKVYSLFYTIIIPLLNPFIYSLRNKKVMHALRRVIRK
Procedure, shortened: (§1)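 Assay methods differ from source to source, frequently being transient luciferase assays in mammalian cell lines. For each receptor–molecule pair, the label responsive (active) applies when the original authors judged the measured signal statistically different from baseline, and non-responsive (inactive) applies otherwise.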

[2] = biological target: T2, OR5B17 (Homo sapiens) (UniProt Q8NGF7)
T2 sequence (whole entry): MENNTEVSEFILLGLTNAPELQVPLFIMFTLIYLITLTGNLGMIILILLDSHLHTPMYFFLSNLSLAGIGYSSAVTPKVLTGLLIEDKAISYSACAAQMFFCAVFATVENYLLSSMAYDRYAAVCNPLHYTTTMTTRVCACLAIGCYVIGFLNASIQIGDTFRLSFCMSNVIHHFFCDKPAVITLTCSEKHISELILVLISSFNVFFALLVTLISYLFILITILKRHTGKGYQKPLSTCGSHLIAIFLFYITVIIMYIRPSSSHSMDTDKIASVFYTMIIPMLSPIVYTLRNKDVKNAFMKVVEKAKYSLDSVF
Procedure, shortened: as §1

[3] = biological target: T3, OR56B4 (Homo sapiens) (UniProt Q8NH76)
T3 sequence (whole entry): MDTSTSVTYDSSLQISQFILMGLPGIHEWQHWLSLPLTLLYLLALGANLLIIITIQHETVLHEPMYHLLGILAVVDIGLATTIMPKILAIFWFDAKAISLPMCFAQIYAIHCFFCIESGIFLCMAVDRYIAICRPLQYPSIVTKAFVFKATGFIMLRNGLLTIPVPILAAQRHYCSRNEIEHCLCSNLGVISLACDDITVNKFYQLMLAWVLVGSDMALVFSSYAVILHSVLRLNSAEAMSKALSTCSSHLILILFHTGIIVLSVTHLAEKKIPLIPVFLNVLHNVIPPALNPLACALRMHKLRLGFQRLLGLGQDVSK
Procedure, shortened: as §1

[4] = biological target: T4, OR5A1 (Homo sapiens) (UniProt Q8NGJ0)
T4 sequence (whole entry): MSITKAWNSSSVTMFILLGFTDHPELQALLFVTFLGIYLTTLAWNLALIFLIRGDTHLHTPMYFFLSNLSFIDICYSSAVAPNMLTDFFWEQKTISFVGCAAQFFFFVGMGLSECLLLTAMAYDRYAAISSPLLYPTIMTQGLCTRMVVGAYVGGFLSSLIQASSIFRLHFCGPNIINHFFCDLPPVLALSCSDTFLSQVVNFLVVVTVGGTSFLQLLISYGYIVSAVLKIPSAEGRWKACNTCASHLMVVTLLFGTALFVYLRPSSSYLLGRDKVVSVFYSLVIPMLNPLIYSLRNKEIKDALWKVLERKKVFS
Procedure, shortened: as §1

[5] = biological target: T5, OR5A2 (Homo sapiens) (UniProt Q8NGI9)
T5 sequence (whole entry): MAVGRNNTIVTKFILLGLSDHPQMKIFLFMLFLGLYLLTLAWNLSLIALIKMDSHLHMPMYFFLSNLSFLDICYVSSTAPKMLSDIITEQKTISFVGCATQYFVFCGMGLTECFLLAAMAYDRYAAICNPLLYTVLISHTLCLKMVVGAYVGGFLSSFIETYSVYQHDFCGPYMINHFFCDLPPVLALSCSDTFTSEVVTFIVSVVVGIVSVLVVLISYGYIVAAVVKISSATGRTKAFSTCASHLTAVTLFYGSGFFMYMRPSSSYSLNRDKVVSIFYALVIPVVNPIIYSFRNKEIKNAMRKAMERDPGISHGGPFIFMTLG
Procedure, shortened: as §1

[6] = biological target: T6, OR5AK2 (Homo sapiens) (UniProt Q8NH90)
T6 sequence (whole entry): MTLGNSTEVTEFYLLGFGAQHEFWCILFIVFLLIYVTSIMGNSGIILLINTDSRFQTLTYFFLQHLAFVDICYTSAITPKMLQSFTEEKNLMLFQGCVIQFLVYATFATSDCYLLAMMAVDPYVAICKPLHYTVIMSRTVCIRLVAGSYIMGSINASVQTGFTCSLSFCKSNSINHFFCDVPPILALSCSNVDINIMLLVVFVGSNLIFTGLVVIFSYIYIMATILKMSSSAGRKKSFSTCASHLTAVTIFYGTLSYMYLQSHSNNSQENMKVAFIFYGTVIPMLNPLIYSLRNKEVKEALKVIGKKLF
Procedure, shortened: as §1

[7] = biological target: T7, OR5AN1 (Homo sapiens) (UniProt Q8NGI8)
T7 sequence (whole entry): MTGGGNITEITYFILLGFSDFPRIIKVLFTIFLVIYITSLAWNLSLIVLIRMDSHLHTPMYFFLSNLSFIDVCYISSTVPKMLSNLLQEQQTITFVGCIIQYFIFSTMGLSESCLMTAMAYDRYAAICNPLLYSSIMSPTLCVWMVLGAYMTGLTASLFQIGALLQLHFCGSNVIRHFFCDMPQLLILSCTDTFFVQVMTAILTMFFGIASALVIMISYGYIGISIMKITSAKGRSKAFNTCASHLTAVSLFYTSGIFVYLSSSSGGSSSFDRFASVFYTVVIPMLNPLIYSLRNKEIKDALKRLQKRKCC
Procedure, shortened: as §1

[8] = biological target: T8, OR5AP2 (Homo sapiens) (UniProt Q8NGF4)
T8 sequence (whole entry): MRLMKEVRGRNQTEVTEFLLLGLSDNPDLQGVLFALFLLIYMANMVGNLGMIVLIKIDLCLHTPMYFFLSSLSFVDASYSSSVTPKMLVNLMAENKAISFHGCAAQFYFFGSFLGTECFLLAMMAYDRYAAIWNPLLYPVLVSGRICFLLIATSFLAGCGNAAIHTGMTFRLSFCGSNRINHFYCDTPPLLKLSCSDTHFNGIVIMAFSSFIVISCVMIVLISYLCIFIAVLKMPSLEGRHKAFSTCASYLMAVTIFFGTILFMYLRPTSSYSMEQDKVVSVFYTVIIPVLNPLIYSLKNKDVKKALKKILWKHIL
Procedure, shortened: as §1

[9] = biological target: T9, OR5AR1 (Homo sapiens) (UniProt Q8NGP9)
T9 sequence (whole entry): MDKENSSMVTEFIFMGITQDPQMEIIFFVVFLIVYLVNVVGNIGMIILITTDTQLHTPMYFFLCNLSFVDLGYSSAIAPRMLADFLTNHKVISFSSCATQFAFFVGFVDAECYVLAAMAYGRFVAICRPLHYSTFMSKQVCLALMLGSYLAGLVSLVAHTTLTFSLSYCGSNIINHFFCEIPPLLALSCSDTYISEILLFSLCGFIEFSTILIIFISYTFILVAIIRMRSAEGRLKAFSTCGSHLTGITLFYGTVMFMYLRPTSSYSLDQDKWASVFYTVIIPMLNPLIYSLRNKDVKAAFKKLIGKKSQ
Procedure, shortened: as §1

[10] = biological target: T10, OR5AS1 (Homo sapiens) (UniProt Q8N127)
T10 sequence (whole entry): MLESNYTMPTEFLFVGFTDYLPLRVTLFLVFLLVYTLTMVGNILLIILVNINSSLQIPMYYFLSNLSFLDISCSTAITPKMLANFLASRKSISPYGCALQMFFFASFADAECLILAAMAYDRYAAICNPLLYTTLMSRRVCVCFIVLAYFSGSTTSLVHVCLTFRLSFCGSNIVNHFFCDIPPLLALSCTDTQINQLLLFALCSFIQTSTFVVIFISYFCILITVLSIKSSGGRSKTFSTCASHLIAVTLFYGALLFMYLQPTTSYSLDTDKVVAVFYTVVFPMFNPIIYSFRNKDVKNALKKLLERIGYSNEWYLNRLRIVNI
Procedure, shortened: as §1

[11] = biological target: T11, OR5AU1 (Homo sapiens) (UniProt Q8NGC0)
T11 sequence (whole entry): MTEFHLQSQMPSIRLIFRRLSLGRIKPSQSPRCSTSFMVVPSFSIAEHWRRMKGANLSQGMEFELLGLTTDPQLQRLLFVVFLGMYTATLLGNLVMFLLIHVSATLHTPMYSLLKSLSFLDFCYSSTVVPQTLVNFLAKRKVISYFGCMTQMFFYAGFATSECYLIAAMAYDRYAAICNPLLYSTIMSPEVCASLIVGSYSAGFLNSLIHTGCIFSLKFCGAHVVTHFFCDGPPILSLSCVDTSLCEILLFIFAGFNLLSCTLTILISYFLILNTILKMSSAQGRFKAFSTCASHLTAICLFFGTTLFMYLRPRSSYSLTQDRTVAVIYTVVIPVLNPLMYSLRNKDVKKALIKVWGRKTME
Procedure, shortened: as §1

[12] = biological target: T12, OR5B12 (Homo sapiens) (UniProt Q96R08)
T12 sequence (whole entry): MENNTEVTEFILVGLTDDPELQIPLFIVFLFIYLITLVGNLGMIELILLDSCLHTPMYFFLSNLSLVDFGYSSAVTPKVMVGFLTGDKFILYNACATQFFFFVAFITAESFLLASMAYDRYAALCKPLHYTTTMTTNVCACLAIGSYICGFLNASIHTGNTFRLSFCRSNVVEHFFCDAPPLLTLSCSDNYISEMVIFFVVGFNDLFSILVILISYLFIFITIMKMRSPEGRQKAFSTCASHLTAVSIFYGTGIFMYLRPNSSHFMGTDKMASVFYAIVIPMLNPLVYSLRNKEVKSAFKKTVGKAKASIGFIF
Procedure, shortened: as §1

[13] = biological target: T13, OR5B2 (Homo sapiens) (UniProt Q96R09)
T13 sequence (whole entry): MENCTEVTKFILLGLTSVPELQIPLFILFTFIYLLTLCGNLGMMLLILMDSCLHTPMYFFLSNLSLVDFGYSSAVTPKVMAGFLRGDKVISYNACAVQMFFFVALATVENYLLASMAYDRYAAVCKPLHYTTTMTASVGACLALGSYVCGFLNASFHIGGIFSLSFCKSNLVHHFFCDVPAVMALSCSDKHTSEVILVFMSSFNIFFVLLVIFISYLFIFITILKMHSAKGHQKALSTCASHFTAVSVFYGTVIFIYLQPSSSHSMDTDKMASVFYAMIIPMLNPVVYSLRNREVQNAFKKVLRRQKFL
Procedure, shortened: as §1

[14] = biological target: T14, OR5B21 (Homo sapiens) (UniProt A6NL26)
T14 sequence (whole entry): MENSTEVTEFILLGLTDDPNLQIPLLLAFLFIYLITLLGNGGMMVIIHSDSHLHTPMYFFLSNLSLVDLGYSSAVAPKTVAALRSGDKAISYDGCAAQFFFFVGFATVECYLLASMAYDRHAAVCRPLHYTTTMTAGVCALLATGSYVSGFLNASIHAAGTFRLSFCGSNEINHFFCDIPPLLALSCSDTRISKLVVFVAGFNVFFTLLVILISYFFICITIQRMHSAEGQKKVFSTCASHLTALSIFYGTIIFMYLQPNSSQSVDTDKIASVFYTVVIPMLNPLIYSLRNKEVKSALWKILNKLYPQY
Procedure, shortened: as §1

[15] = biological target: T15, OR5B3 (Homo sapiens) (UniProt Q8NH48)
T15 sequence (whole entry): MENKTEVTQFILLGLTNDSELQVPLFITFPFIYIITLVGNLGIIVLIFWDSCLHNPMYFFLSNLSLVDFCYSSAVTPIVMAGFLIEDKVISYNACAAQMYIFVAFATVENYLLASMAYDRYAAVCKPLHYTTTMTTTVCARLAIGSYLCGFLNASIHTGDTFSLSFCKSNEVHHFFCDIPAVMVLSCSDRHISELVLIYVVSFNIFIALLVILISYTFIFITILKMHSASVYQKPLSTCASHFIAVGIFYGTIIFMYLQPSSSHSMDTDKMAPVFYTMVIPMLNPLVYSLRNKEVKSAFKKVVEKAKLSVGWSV
Procedure, shortened: as §1

Measured: odorant receptor agonist call

CC(C)=CCCC(C)=CCO
inactive: [1] | [2]

CC(=O)OCc1ccccc1
inactive: [1] | [2]

C=CC(C)(CCC=C(C)C)OC(C)=O (configuration not stated)
inactive: [1] | [2]

CC(C)=CCCC(C)CC=O (configuration not stated)
inactive: [1] | [2]

CCCCC(S)C(C)CO (configuration not stated)
inactive: [4] | [5] | [1] | [6] | [7] | [8] | [9] | [10] | [11] | [12] | [2] | [13] | [14] | [15]
active: [3]

CC(CC=O)c1ccc(C(C)(C)C)cc1 (configuration not stated)
inactive: [1] | [2]

CC(C)(C)C1CCCCC1OCCCCO (configuration not stated)
inactive: [1] | [2]
